In ChEMBL document CHEMBL1145118, “Metabolites of febrifugine and its synthetic analogue by mouse liver S9 and their antimalarial activity against Plasmodium malaria parasite” (J Med Chem, 2003):

Legend:
FM3A = assay: Cytotoxicity against FM3A mouse mammary cells; type: functional, cell-based
Plasmodium falciparum = assay: In vitro antimalarial activity against Plasmodium falciparum FCR3; type: functional, organism-based
Plasmodium berghei [1] = assay: (§1) In vivo effective dose for antimalarial activity by intraperitoneal dose; type: functional; conditions: ip
How it was run: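 P. berghei-infected mice, five per group. Test agents were prepared at various concentrations in distilled water or olive oil and given intraperitoneally once daily on days 0–3. Parasitemia was measured on day 4, the day after the last dose, and effective doses were derived by a previously reported protocol.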

Plasmodium berghei [2] = assay: In vivo effective dose for antimalarial activity by peroral dose; type: functional; conditions: po
How it was run: (§2)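 Mice infected with P. berghei were dosed intraperitoneally or orally, in groups of five, once daily on days 0–3. Compounds were given at various concentrations in distilled water or olive oil. Parasitemia was measured on day 4, the day after the last dose. ED50 and ED90 were derived by a previously reported protocol.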

Plasmodium berghei [3] = assay: as §1; type: functional; conditions: ip; how it was run: as §2; remark: listed apart in the source
[4] = Selectivity ratio between cytotoxicity to antimalarial activity was determined; type: functional
Plasmodium berghei [5] = assay: In vivo antimalarial activity at >100mg/kg intraperitoneal dose; type: functional

SMILES | EC50 (FM3A) | EC50 (Plasmodium falciparum) | ED50 (Plasmodium berghei [1]) | ED50 (Plasmodium berghei [2]) | ED90 (Plasmodium berghei [2]) | ED90 (Plasmodium berghei [3]) | Ratio [4] | Inhibition (Plasmodium berghei [5])
O=C(C[C@H]1NC(=O)CC[C@@H]1O)Cn1cnc2ccccc2c1=O | > 52000 nM | > 52000 nM | – | – | – | – | – | –
C[C@@H]1CC[C@H]2[C@@H](C)C(=O)O[C@@H]3O[C@@]4(C)CC[C@@H]1[C@]32OO4 [ARTEMISININ] | – | – | 2 mg/kg | 3 mg/kg | 8 mg/kg | 3.3 mg/kg | 1000 | –
O=C(C[C@@H]1NCCC[C@H]1O)Cn1cnc2ccccc2c1=O (single isomer, unassigned) [FEBRIFUGINE] | – | – | 0.3 mg/kg | – | – | 1.5 mg/kg | 243 | –
O=C(C[C@H]1NCCC[C@@H]1O)Cn1c(=O)[nH]c2ccccc2c1=O | > 85000 nM | 6600 nM | – | – | – | – | >13 | –
O=c1c2ccccc2ncn1CC1(O)C[C@@H]2NCCC[C@@H]2O1 (stereo not given in full) [ISOFEBRIFUGINE] | – | – | 79 mg/kg | – | – | – | 53 | 70%
O=c1c2cc(O)ccc2ncn1CC1(O)C[C@@H]2NCCC[C@@H]2O1 (stereo not given in full) | 29000 nM | 0.27 nM | 6 mg/kg | – | – | 37 mg/kg | 10741 | –
CC1(C)[C@@H](n2cnc3ccccc3c2=O)C(=O)C[C@@H]2[C@@H](O)CCCN21 | – | – | 2.5 mg/kg | – | – | 6.6 mg/kg | 238 | –
CCN(CC)CCCC(C)Nc1ccnc2cc(Cl)ccc12 (stereo not given) [CHLOROQUINE] | – | – | 5.4 mg/kg | 32 mg/kg | 89 mg/kg | 13 mg/kg | – | –
O=C(C[C@H]1NCC[C@H](O)[C@@H]1O)Cn1cnc2ccccc2c1=O | 36000 nM | 22 nM | 2.4 mg/kg | 8 mg/kg | 23 mg/kg | 8.3 mg/kg | 1636 | –
O=c1c2ccccc2ncn1CC1(O)C[C@@H]2NCC[C@H](O)[C@@H]2O1 (stereo not given in full) | 250 nM | 150 nM | – | – | – | – | 167 | –
O=C(C[C@H]1NCCC[C@@H]1O)Cn1cnc2ccc(O)cc2c1=O | 270 nM | 2.2 nM | 0.6 mg/kg | 15 mg/kg | 27 mg/kg | 5.2 mg/kg | 123 | –
